The entries come from a sample that favours hits as a whole.
XBP1 UPR activ – adaptive UPR (XBP1) activation | CHO-XBP1 luciferase reporter, IRE1-XBP1 UPR activation, luminescence; percent of tunicamycin response, DMSO as zero | activation, % at 20 µM | 0.33% of 330,000 active;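 active = versus positive control, 20 µM dose yields 30% or more activation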;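 also: 100% = tunicamycin at 10 µg/mL and 0% = DMSO only wells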
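Assay system: IRE1-XBP1 luciferase reporter CHO line. Input: 1000 cells/well. Buffer or medium: F12 with 10% serum. Doses: 20 µM, 1% DMSO. Times: overnight seeding at 37 °C, 6 h compound treatment at 37 °C. Technique: Steady-Glo luciferase glow luminescence, 10 min after reagent addition.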
Lmaj promast – inhibitors of Leishmania major promastigote growth. Leishmania major promastigotes, resazurin fluorescence viability. inhibition, % at 10 µM. 9% of 200,000 active; in the data active = inhibition above about 50%;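 also: promastigotes grown with compound for 44 hours at 28 °C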
CHOP inh – inhibitors of CHOP induction in ER stress response | CHO-K1 CHOP-promoter luciferase, tunicamycin-induced, 15-18 h | inhibition, % at 10 µM | 3.8% of 220,000 active | AID 2732;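 active = compounds that reduced the stress-induced luciferase reporter signal by more than about 70% of percent inhibition, limit read from the data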;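 also: 0% = tunicamycin plus vehicle and 100% = wells without tunicamycin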
Dynein transport – dynein cargo transport inhibition; 3617.4 mouse cells, GR-EGFP nuclear translocation imaging; test concentration mostly 20 µM; stimulated with dexamethasone, 1 µM; active compounds read low; z-score, hits read low; 0.47% of 220,000 active; AID 1381;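 active = plate z-score of nuclear minus cytoplasmic receptor signal below a set negative limit, without overly bright fluorescence or cell loss, cut at about -3.5 in these data, passing the limit was not always enough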;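 also: z-score of nuclear minus cytoplasmic ring GR-EGFP intensity difference per well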
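Buffer or medium: Induction medium lacking tetracycline, stripped serum | Also added: Dexamethasone agonist, 1.0 µM final, for 30 min | Timing: 48 h induction, 1 h compound, 30 min dex at 37 °C | Detection: Formaldehyde fixation, Hoechst nuclear stain, 10x automated fluorescence imaging | Measure: Nuclear versus cytoplasmic GR-EGFP signal, averaged per well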
T cruzi inh – T. cruzi replication inhibition. inhibition, % (no concentration beside the values). 1.4% of 300,000 active. T. cruzi beta-gal in NIH3T3, luminescence, 90 h;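 active = mean inhibition across valid replicates above about 55%, limit read from the data; inconclusive = mean below that limit but half or more replicates reach it; inactive = mean below it, under half of replicates reach it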;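 also: signal also drops with host cell toxicity which is not excluded here; 0% = plate median of DMSO wells and 100% = zero luminescence signal; higher percent means less beta-gal luminescence so fewer parasites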
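Incubation – ≥90 h infection period, 3 h prior cell attachment · System – NIH/3T3 fibroblasts plus reporter T. cruzi · Doses – compound pinned at 50 nL/well, DMSO · Read-out basis – percent inhibition of parasite-derived β-gal signal · Signal – luminescent β-galactosidase signal after 60 min lysis · Also added – 5000 T. cruzi trypomastigotes/well · Medium – Low-serum DMEM with 2% FBS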
CHOP UPR activ – activators of apoptotic arm of unfolded protein response (CHOP); CHO-CHOP luciferase reporter, UPR activation, luminescence; percent of tunicamycin response over DMSO baseline; activation, % at 10 µM; 0.34% of 330,000 active;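 active = at 10 µM dose, activation of 40% or more, normalized to positive control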;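 also: 100% = tunicamycin at 10 µg/mL and 0% = DMSO alone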
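System: CHO CHOP reporter cells. Amount: 500 cells per well. Buffer or medium: F12 medium, 10% FBS. Compound dosing: one dose, 10 µM in 0.5% DMSO. Incubation: 6 h compound exposure at 37 °C after overnight seeding. Technique: Steady-Glo luciferase luminescence. Benchmarks: tunicamycin and DMSO controls.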
The depositor's hits bear a star; ? = inconclusive; · = no result shown.

SMILES	XBP1 UPR activ	Lmaj promast	CHOP inh	Dynein transport	T cruzi inh	CHOP UPR activ
O=C(COc1ccccc1)N/N=C/c1ccc(O[C@@H]2O[C@H](CO)[C@@H](O)[C@H](O)[C@H]2O)cc1	1	49	8	-0.43	-22	-1
CC(=O)c1cccc(NC(=O)Nc2ccc3c(c2)N(C)C(=O)CS3)c1	-3	7	32	-0.21	-9	2
CCc1ccc(N2C(=O)CN(Cc3cc(OC)c(OC)c(OC)c3)C2=S)cc1	-1	2	27	-0.56	-27	5
O=C(Nc1ccccc1N1CCCC1)c1ccc([N+](=O)[O-])o1	-2	·	·	·	62*	-2
CCOc1ccc2nc(NC(=O)C3CCN(c4cnccn4)CC3)sc2c1	5	70*	24	0.15	61*	1
CC(NC(=O)COC(=O)[C@@H]1CCCN1S(=O)(=O)c1ccccc1F)C12CC3CC(CC(C3)C1)C2 (some centres not stated)	3	96*	40	-0.0027	-3	2
CCC(C)c1ccc(S(=O)(=O)N2CCN(c3ccccn3)CC2)cc1 (configuration not stated)	-2	·	·	·	20	-1
COc1cc2cc(C(c3nnnn3C3CCCCC3)N(C)C3CCCCC3)c(=O)[nH]c2cc1OC (configuration not stated)	10	72*	84*	-0.41	31	2
CCC(C)(C)NC(=O)C(c1ccc(C)o1)N(Cc1cccs1)C(=O)Cn1nnc2ccccc21 (configuration not stated)	-5	36	77*	-0.058	32	0
CCn1c(SCC(=O)Nc2cccc(C)c2)nc2nc3c(cc2c1=O)COC(C)(C)C3	0	·	30	0.82	-4	-1
CC(c1ccc(F)cc1)n1cc(C(=O)NCCN(C)C)nn1 (configuration not stated)	3	-6	18	0.22	6	0
COc1ccc(C(=O)/C(C#N)=N/Nc2cccc([N+](=O)[O-])c2)cc1	·	9	16	1.6	22	·
Cc1ccc(C(=O)NCC(=O)NNC(=O)CN(C)S(=O)(=O)c2ccc(Cl)cc2)s1	-2	·	·	·	-7	-1
Cc1ccc(NC(=O)C2CCN(c3cnccn3)CC2)cc1	6	78*	-17	0.58	63*	-1
CCN(CCCNC(=O)C1c2ccccc2C(=O)N(CCOC)C1c1ccc(F)cc1)Cc1ccccc1 (configuration not stated)	-2	99*	12	-0.97	-7	-2
COc1cc(C(=O)Oc2c(OC)cc(C(=S)N3CCOCC3)cc2OC)cc(OC)c1OC	-4	·	·	·	7	0
CCc1ccc(NC(=O)Cn2cnc([N+](=O)[O-])c2)cc1	-2	·	·	·	-4	-2
O=C1NCCCC1C(=O)N/N=C/c1cccc(Cl)c1 (configuration not stated)	0	·	6	1.8	4	0
N#Cc1ccc(S(=O)(=O)NCC(=O)OCC(=O)N2CCCC2=O)cc1	-2	·	·	·	9	1
O=C(NC1CC1)c1cc(=S)[nH]c2ccccc12	-1	·	·	·	·	-1
Cc1ccc(C(=O)c2ccc(C(F)(F)F)cc2)cc1	6	1	93*	-0.27	-1	-1
CCC(C)(C)NC(=O)c1ccc(Sc2nncn2C)c([N+](=O)[O-])c1	-1	50*	16	-0.31	2	2
O=C(OCC(=O)c1ccc[nH]1)c1ccc(F)c(S(=O)(=O)N2CCOCC2)c1	3	·	·	·	·	1
S=C(Sc1ccc(Cl)cc1)Sc1ccc(Cl)cc1	-9	·	106*	-5.1*	63*	-9
Cc1ccc(Oc2nccc(-c3ccc(Cl)cc3)n2)cc1	0	12	78*	1.8	8	3
SMILES	XBP1 UPR activ	Lmaj promast	CHOP inh	Dynein transport	T cruzi inh	CHOP UPR activ
O=C(O)CCN1C(=O)/C(=C\c2cccc(OCC(=O)Nc3ccc(Cl)cc3)c2)SC1=S	0	·	5	-0.52	0	1
CC1=CSC2=NC(=O)/C(=C\c3cccn3-c3ccc([N+](=O)[O-])cc3)C(=N)N12	4	60*	87*	0.13	11	-2
COc1ccc(NC(=O)c2cc3ccccc3o2)cc1S(=O)(=O)N1CCCCC1	-6	·	·	·	·	0
CCOC(=O)c1sc(NC(=O)c2ccc(S(=O)(=O)N(C)C)cc2)cc1C	5	29	26	0.068	65*	0
Cc1ccc(N=CC2=C(O)CC(c3ccccc3Cl)CC2=O)cc1 (configuration not stated)	4	·	3	-0.37	-11	1
C=C1CCC(OC(C)=O)C2(C)CCC3C(C)C(=O)OC3C12O (configuration not stated)	-8	·	·	·	-15	0
Cc1ccc(S(=O)(=O)N2CCC(CN3C(=O)c4cccc5cccc(c45)C3=O)CC2)cc1	3	95*	3	0.22	32	1
CCCOc1cc(C)nc(-c2ccccc2O)n1	0	-8	93*	-0.9	3	1
C=CCn1c(-c2csc3c2CCC(C)C3)n[nH]c1=S (configuration not stated)	5	-3	80*	-0.049	-5	1
CCN(CC)c1nc2ccccc2c(N)c1-c1ccccc1	-4	100*	-3	0.4	21	-4
Cc1ccc(OCC(=O)N(c2ccccn2)C2CCCCC2)c(C)c1	1	87*	22	0.46	-5	0
Cc1ccccc1NC(=S)N(CCCN1CCOCC1)Cc1ccccn1	1	65*	17	0.91	-13	1
C/C(=N\NC(=S)Nc1cccc(C)c1)c1ccco1	0	27	-93	0.16	77*	5
CCOC(=O)c1c(NC(=O)CN2CCCCC2)sc2c1CCCC2O (configuration not stated)	-1	14	86*	-0.58	29	0
C[C@@H]1CN([C@H](C)CO)C(=O)Cc2cc(NC(=O)Nc3ccccc3)ccc2O[C@@H]1CN(C)C(=O)Nc1ccc2c(c1)OCO2	3	·	·	·	·	-1
CCCCC(OC(=O)CN1C(=O)COc2ccccc21)C(=O)NC1CCCCC1 (configuration not stated)	-2	·	·	·	1	-1
O=C(Nc1cccs1)Nc1c(F)c(F)c(F)c(F)c1F	-3	55*	7	-0.54	-11	-1
O=C(N/N=C/c1ccc[nH]1)c1cc(-c2ccc(Cl)cc2)nc2ccccc12	3	90*	-1	0.59	15	2
CC[n+]1c(/C=C(\C)OC)sc2ccccc21	0	19	11	-0.97	·	1
CCc1nnc(NC(=O)CCc2ccc(C)o2)s1	-2	-4	75*	1	-3	1
CNC(=O)C1Cc2ccccc2CN1S(=O)(=O)c1cccs1 (configuration not stated)	-4	68*	6	0.33	-1	-1

Source: PubChem (several laboratories)
